ChEMBL document CHEMBL3414458, “Discovery of novel 2,5-dioxoimidazolidine-based P2X(7) receptor antagonists as constrained analogues of KN62” (J Med Chem, 2015)
Calls of active or inactive are those of the source. No cut-off for these calls is given here.

Experiments:
[1] = target: T1, P2X purinoceptor 7 (Homo sapiens, UniProt Q99572); test: Antagonist activity at recombinant human P2X7 receptor expressed in HEK293 cells assessed as inhibition of BzATP-induced intracellular ethidium bromide uptake after 2 hrs by fluorescence assay; assay type: cell-based
T1 sequence (Q99572 whole entry): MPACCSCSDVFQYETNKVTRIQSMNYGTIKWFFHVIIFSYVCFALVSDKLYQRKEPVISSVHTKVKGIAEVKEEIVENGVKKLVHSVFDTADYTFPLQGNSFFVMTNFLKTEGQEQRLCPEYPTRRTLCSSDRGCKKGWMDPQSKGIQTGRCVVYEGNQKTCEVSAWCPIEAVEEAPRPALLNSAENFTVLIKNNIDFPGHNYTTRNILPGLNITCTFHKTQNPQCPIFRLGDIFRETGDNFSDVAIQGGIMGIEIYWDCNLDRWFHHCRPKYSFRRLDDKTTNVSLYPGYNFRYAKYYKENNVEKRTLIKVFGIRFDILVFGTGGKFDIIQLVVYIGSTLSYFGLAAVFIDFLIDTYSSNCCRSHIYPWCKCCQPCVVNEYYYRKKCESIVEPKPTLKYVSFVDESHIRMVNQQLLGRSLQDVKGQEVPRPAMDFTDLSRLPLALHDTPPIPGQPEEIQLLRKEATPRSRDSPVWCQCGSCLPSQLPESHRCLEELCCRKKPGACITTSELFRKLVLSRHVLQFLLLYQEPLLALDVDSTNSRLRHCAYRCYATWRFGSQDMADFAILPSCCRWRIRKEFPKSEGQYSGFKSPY
In short: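 Human HEK293 cells stably expressing recombinant human P2X7; ethidium accumulation stimulated by BzATP was measured.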

[2] = target: T2, P2X purinoceptor 7 (Homo sapiens) (UniProt Q99572); test: Antagonist activity at P2X7 receptor in LPS/IFN-gamma-differentiated human THP1 cells assessed as inhibition of BzATP-induced IL-1beta release at 1 uM preincubated for 30 mins followed by BzATP induction measured after 30 mins by ELISA relative to control; assay type: cell-based; conditions: THP-1
T2 sequence (whole entry): T1 sequence (Q99572 whole entry)
In short: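 LPS-primed THP-1 human monocytes were stimulated with BzATP, and IL-1β release was measured by ELISA. Test compound was given at a single concentration of 1 µM, and results are expressed as percent inhibition of BzATP-induced IL-1β release.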

[3] = target: T2, P2X purinoceptor 7 (Homo sapiens); test: Antagonist activity at recombinant human P2X7 receptor expressed in HEK293 cells assessed as inhibition of BzATP-induced intracellular ethidium bromide uptake at 10 uM after 2 hrs by fluorescence assay; assay type: cell-based
[4] = target: T1, P2X purinoceptor 7; test: Antagonist activity at P2X7 receptor in LPS/IFN-gamma-differentiated human THP1 cells assessed as inhibition of BzATP-induced IL-1beta release preincubated for 30 mins followed by BzATP induction measured after 30 mins by ELISA; assay type: cell-based, THP-1
In short: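 Human THP-1 monocytes, LPS-primed, stimulated with BzATP; IL-1β release measured by ELISA. Active compounds were screened at 1 µM, and full concentration-response curves were run to obtain IC50.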

Row | Compound | IC50 [1] [nM] | inhibition [2] [%] | inhibition [3] | IC50 [4] [nM]
1 | CN1C(=O)C(Cc2ccc(OS(=O)(=O)c3cccc4cnccc34)cc2)N(C2CCN(C(=O)c3ccc(Cl)c(C(F)(F)F)c3)CC2)C1=O (racemic) | 542 |  |  | 
2 | O=C1C(Cc2ccc(OS(=O)(=O)c3cccc4cnccc34)cc2)N(CC2CCN(Cc3ccccc3)CC2)C(=O)N1Cc1cccc2cnccc12 (racemic) | 8960 | 42 |  | 
3 | O=C1NC(=O)N(CC2CCNCC2)C1Cc1ccc(OS(=O)(=O)c2cccc3cnccc23)cc1 (racemic) |  |  | inactive | 
4 | CC(C)(C)OC(=O)N1CCC(CN2C(=O)N(Cc3cccc4cnccc34)C(=O)C2Cc2ccc(OS(=O)(=O)c3cccc4cnccc34)cc2)CC1 (racemic) | 1970 | 44 |  | 
5 | COc1ccc(C(=O)N2CCC(N3C(=O)NC(=O)C3Cc3ccc(OS(=O)(=O)c4cccc5cnccc45)cc3)CC2)cc1OC (racemic) | 3760 | 52 |  | 
6 | O=C1NC(=O)N(C2CCN(C(=O)C3CCCCC3)CC2)C1Cc1ccc(OS(=O)(=O)c2cccc3cnccc23)cc1 (racemic) | 133 |  |  | 80
7 | O=C1NC(=O)N(C2CCN(Cc3ccccc3)CC2)C1Cc1ccc(OS(=O)(=O)c2cccc3cnccc23)cc1 (racemic) | 1620 |  |  | 
8 | O=C1NC(=O)N(C2CCN(C(=O)CC34CC5CC(CC(C5)C3)C4)CC2)C1c1ccc(OS(=O)(=O)c2cccc3cnccc23)cc1 (racemic) |  |  | 46% | 
9 | O=C1NC(=O)N(Cc2cccc3cnccc23)C1Cc1ccc(OS(=O)(=O)c2cccc3cnccc23)cc1 (racemic) | 3820 | 38 |  | 
10 | CC12CC3CC(C)(C1)CC(C(=O)N1CCC(N4C(=O)NC(=O)C4Cc4ccc(OS(=O)(=O)c5cccc6cnccc56)cc4)CC1)(C3)C2 (racemic) | 99 |  |  | 81
11 | O=C1NC(=O)N(C2CCN(C(=O)CC34CC5CC(CC(C5)C3)C4)CC2)C1Cc1ccc(OS(=O)(=O)c2cccc3cnccc23)cc1 (racemic) | 84 | > 95 |  | 15
12 | O=C1NC(=O)N(CC2CCN(Cc3ccccc3)CC2)C1Cc1ccc(OS(=O)(=O)c2cccc3cnccc23)cc1 (racemic) | 1820 | 52 |  | 

Continued by falling IC50 [1], values first:

Row | IC50 [1] [nM] | inhibition [2] [%] | inhibition [3] | IC50 [4] [nM] | Compound
13 | 12200 | 52 |  |  | O=C1N[C@@H](Cc2ccc(OS(=O)(=O)c3cccc4cnccc34)cc2)C(=O)N1Cc1cccc2cnccc12
14 | 12000 | 50 |  |  | CC(C)(C)OC(=O)N1CCC(CN2C(=O)C(Cc3ccc(OS(=O)(=O)c4cccc5cnccc45)cc3)N(Cc3cccc4cnccc34)C2=O)CC1 (racemic)
15 | 7720 | 45 |  |  | CC(C)(C)OC(=O)N1CCC(CN2C(=O)N[C@@H](Cc3ccc(OS(=O)(=O)c4cccc5cnccc45)cc3)C2=O)CC1
16 | 5730 |  |  |  | O=C1NC(=O)N(CCC2CCN(Cc3ccccc3)CC2)C1Cc1ccc(OS(=O)(=O)c2cccc3cnccc23)cc1 (racemic)
17 | 885 | 60 |  |  | CC(C)(C)OC(=O)N1CCC(CN2C(=O)NC(=O)C2Cc2ccc(OS(=O)(=O)c3cccc4cnccc34)cc2)CC1 (racemic)
18 | 847 |  |  |  | CCN1C(=O)C(Cc2ccc(OS(=O)(=O)c3cccc4cnccc34)cc2)N(C2CCN(C(=O)c3ccc(Cl)c(C(F)(F)F)c3)CC2)C1=O (racemic)
19 | 789 | 59 |  |  | O=C1NC(=O)N(CC2CCN(C(=O)c3ccccc3)CC2)C1Cc1ccc(OS(=O)(=O)c2cccc3cnccc23)cc1 (racemic)
20 | 666 | 68 |  |  | O=C1NC(=O)N(C2CCN(C(=O)c3ccccc3Cl)CC2)C1Cc1ccc(OS(=O)(=O)c2cccc3cnccc23)cc1 (racemic)
21 | 109 | > 95 |  | 29 | O=C1NC(=O)N(C2CCN(C(=O)CC3CC4CCC3C4)CC2)C1Cc1ccc(OS(=O)(=O)c2cccc3cnccc23)cc1 (racemic)
22 | 54 |  |  | 9 | O=C1NC(=O)N(C2CCN(C(=O)c3ccc(Cl)c(C(F)(F)F)c3)CC2)C1Cc1ccc(OS(=O)(=O)c2cccc3cnccc23)cc1 (single isomer, unassigned; (-))
23 | 23 |  |  | 14 | O=C1NC(=O)N(C2CCN(C(=O)C34CC5CC(CC(C5)C3)C4)CC2)C1Cc1ccc(OS(=O)(=O)c2cccc3cnccc23)cc1 (racemic)
